From ChEMBL document CHEMBL1129428 (J Med Chem, 1996)

How the values were obtained:
Mus musculus [1] = assay: Anticonvulsant activity after intraperitoneal injection into mice by using MES screen test after 0.5 hr; format: functional
Mus musculus [2] = assay: Anticonvulsant activity after intraperitoneal injection into mice by using scPTZ screen after 0.5 hr; format: functional
Mus musculus [3] = assay: Anticonvulsant activity after intraperitoneal injection into mice by using scPTZ screen test after 4 hr; format: functional
Mus musculus [4] = assay: Toxicity after intraperitoneal injection into mice by using toxicity screen test after 0.5 hr; format: organism-based; settings: in vivo, ip
Procedure, shortened: (§1)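 Mice injected intraperitoneally at 30, 100 and 300 mg/kg and examined 0.5 and 4 h afterwards. Each entry is the minimum dose giving activity (MES protection, scPTZ protection, or rotorod failure for neurotoxicity) in half or more of the mice. Activity is called absent if nothing occurs at 300 mg/kg.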

Mus musculus [5] = assay: Compound was tested for toxicity after intraperitoneal injection into mice by using toxicity screen test after 4 hr; format: organism-based; settings: in vivo, ip; procedure, shortened: as §1
Rattus norvegicus [6] = assay: Compound was tested for anticonvulsant activity after Oral Administration into Rats by using MES screen test after 0.25h,dose 12.5 mg/kg; No activity was demonstarted; format: functional, organism-based; design: dose 12.5 mg/kg
Procedure, shortened: (§2)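 Rats received the compound orally. […] Rats were tested in the MES screen at 0.25, 0.5, 1, 2 and 4 h. Each value is the number of rats protected out of 4. The test followed NINDS procedures.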

Rattus norvegicus [7] = assay: Compound was tested for anticonvulsant activity after Oral Administration into Rats by using MES screen test after 4h,dose 12.5 mg/kg; No activity was demonstarted; format: functional, organism-based; design: dose 12.5 mg/kg; procedure, shortened: as §2
Rattus norvegicus [8] = assay: Compound was tested for anticonvulsant activity after Oral Administration into Rats by using MES screen test after 0.5h,dose 12.5 mg/kg; No activity was demonstarted; format: functional, organism-based; design: dose 12.5 mg/kg; procedure, shortened: as §2
Rattus norvegicus [9] = assay: Compound was tested for anticonvulsant activity after Oral Administration into Rats by using MES screen test after 1h,dose 12.5 mg/kg; No activity was demonstarted; format: functional, organism-based; design: dose 12.5 mg/kg; procedure, shortened: as §2
Rattus norvegicus [10] = assay: Compound was tested for anticonvulsant activity after Oral Administration into Rats by using MES screen test after 2h,dose 12.5 mg/kg; number of rats out of four which were protected; format: functional; procedure, shortened: as §2
Mus musculus [11] = assay: Anticonvulsant activity after intraperitoneal injection into mice measured in a maximal electroshock scree (MES) screen; format: functional
Mus musculus [12] = assay: Compound was tested for anticonvulsant activity after intraperitoneal injection into mice by using MES screen test after 2 hr; format: functional; settings: ip
Procedure, shortened: (§3)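 Quantitative intraperitoneal mouse testing in the MES, scPTZ or rotorod neurotoxicity screens at the peak time given for each compound (0.25–2 h). ED50 or TD50 reported in mg/kg with 95% CI and slope (SE).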

Mus musculus [13] = assay: Compound was tested for anticonvulsant activity after intraperitoneal injection into mice by using scPTZ screen test after 2 hr; format: functional; settings: ip; procedure, shortened: as §3
[14] = Compound was tested for toxicity after intraperitoneal injection into mice by using neurotoxicity screen test after 2 hr; format: organism-based; settings: mouse, in vivo, ip; procedure, shortened: as §3
Rattus norvegicus [15] = assay: Compound was tested for anticonvulsant activity after Oral Administration into Rats by using MES screen test after 4h,dose 12.5 mg/kg; number of rats out of four which were protected; format: functional; procedure, shortened: as §2
Rattus norvegicus [16] = assay: Compound was tested for anticonvulsant activity after Oral Administration into Rats by using MES screen test after 0.25h,dose 12.5 mg/kg; number of rats out of four which were protected; format: functional; procedure, shortened: as §2
Rattus norvegicus [17] = assay: Anticonvulsant activity after oral administration into rats; format: functional; design: concentration or dose not given beside the values
Rattus norvegicus [18] = assay: Compound was tested for anticonvulsant activity after Oral Administration into Rats by using MES screen test after 1h,dose 12.5 mg/kg; number of rats out of four which were protected; format: functional; procedure, shortened: as §2
Rattus norvegicus [19] = assay: Compound was tested for anticonvulsant activity after Oral Administration into rat by using MES screen test after 4 hr; format: functional
Procedure, shortened: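 Rats dosed orally, typically at 50 mg/kg first, then mostly 12.5 mg/kg (some compounds at 30 mg/kg), and tested by maximal electroshock. Four rats per compound, scored at 0.25, 0.5, 1, 2 and 4 h as the number of rats protected out of 4.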

[20] = Compound was tested for toxicity after oral administration in rat by using neurotoxicity screen test after 0.25-24 hr; format: organism-based; settings: in vivo
Procedure, shortened: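 Rat neurotoxicity after oral dosing, observed at 0.25, 0.5, 1, 2, 4, 6, 8 and 24 h (8 h omitted for one compound).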

Mus musculus [21] = assay: Compound was tested for anticonvulsant activity after intraperitoneal injection into mice by using MES screen test after 1 hr; format: functional; settings: ip; procedure, shortened: as §3
Rattus norvegicus [22] = assay: Compound was tested for anticonvulsant activity after Oral Administration into Rats by using MES screen test after 4h,dose 50 mg/kg; number of rats out of four which were protected; format: functional; procedure, shortened: as §2
Rattus norvegicus [23] = assay: Compound was tested for anticonvulsant activity after Oral Administration into Rats by using MES screen test after 2h,dose 50 mg/kg; number of rats out of four which were protected; format: functional; procedure, shortened: as §2
Rattus norvegicus [24] = assay: Compound was tested for anticonvulsant activity after Oral Administration into Rats by using MES screen test after 0.25h,dose 50 mg/kg; number of rats out of four which were protected; format: functional; procedure, shortened: as §2
Rattus norvegicus [25] = assay: Compound was tested for anticonvulsant activity after Oral Administration into Rats by using MES screen test after 0.5h,dose 50 mg/kg; number of rats out of four which were protected.; format: functional; procedure, shortened: as §2
Rattus norvegicus [26] = assay: Compound was tested for anticonvulsant activity after Oral Administration into Rats by using MES screen test after 1h,dose 50 mg/kg; number of rats out of four which were protected; format: functional; procedure, shortened: as §2
Mus musculus [27] = assay: Compound was tested for anticonvulsant activity after intraperitoneal injection into mice by using scPTZ screen test after 1 hr; format: functional; settings: ip; procedure, shortened: as §3
[28] = Protection index = TD50/ED50 (MES); settings: mouse, in vivo; read-out: PI
Rattus norvegicus [29] = assay: Compound was tested for anticonvulsant activity after Oral Administration into Rats by using MES screen test after 0.25h,dose 50 mg/kg; No activity was demonstarted; format: functional, organism-based; design: dose 50 mg/kg; procedure, shortened: as §2
Mus musculus [30] = assay: Compound was tested for anticonvulsant activity after intraperitoneal injection into mice by using MES screen test after 0.5 hr; format: functional; settings: ip; procedure, shortened: as §1
Mus musculus [31] = assay: Compound was tested for anticonvulsant activity after intraperitoneal injection into mice by using scPTZ screen test after 0.5 hr; format: functional; settings: ip; procedure, shortened: as §1
Rattus norvegicus [32] = assay: Compound was tested for anticonvulsant activity after Oral Administration into Rats by using MES screen test after 0.5h,dose 50 mg/kg; number of rats out of four which were protected; format: functional; procedure, shortened: as §2
[33] = Partition coefficient (logP); format: physicochemical; settings: octanol/water
Procedure, shortened: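 Partition between 1-octanol and buffer at pH 7.4, with solutions prepared in 1-octanol before buffer is added. Quantified by UV, using λmax and ε values measured in 1-octanol.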

SMILES	Dose (Mus musculus [1]) [mg/kg]	Dose (Mus musculus [2]) [mg/kg]	Dose (Mus musculus [5]) [mg/kg]	Dose (Mus musculus [11]) [mg/kg]	TD50 at 2 h [14] [mg/kg]	Activity (Rattus norvegicus [22])	Activity (Rattus norvegicus [23])	Activity (Rattus norvegicus [25])	Activity (Rattus norvegicus [26])	Activity (Rattus norvegicus [29])	also measured
N=C(N)N/N=C/c1ccc(Sc2ccc(F)cc2)cc1	300	30	100	–	–	–	–	–	–	–	Dose (Mus musculus [3]): 30 mg/kg; Dose (Mus musculus [4]): 100 mg/kg; Activity (Rattus norvegicus [6]): No activity; Activity (Rattus norvegicus [7]): No activity; Activity (Rattus norvegicus [8]): No activity; Activity (Rattus norvegicus [9]): No activity; Activity (Rattus norvegicus [10]): 1
C/C(=N/NC(N)=O)c1ccc(Oc2ccc(Br)cc2)cc1	30	300	100	30	104	–	–	–	–	–	Dose (Mus musculus [4]): 300 mg/kg; ED50 (Mus musculus [12]): 12.5 mg/kg; ED50 (Mus musculus [13]): > 110 mg/kg; Activity (Rattus norvegicus [15]): 4; Activity (Rattus norvegicus [16]): 1; Activity (Rattus norvegicus [17]): 3; Activity (Rattus norvegicus [18]): 4; ED50 (Rattus norvegicus [19]): 1.52 mg/kg; TD50 [20]: > 500 mg/kg; Activity (Rattus norvegicus [10]): 4
NC(=O)N/N=C/c1ccc(Sc2ccc(Cl)cc2)cc1	100	300	100	30	53.2	4	4	4	4	–	ED50 (Mus musculus [21]): 16.2 mg/kg; Activity (Rattus norvegicus [24]): 1; ED50 (Mus musculus [27]): > 120 mg/kg; selectivity ratio [28]: 3.28
NC(=O)N/N=C/c1ccc(Sc2ccccc2)cc1	30	–	300	30	181	4	4	4	4	No activity	ED50 (Mus musculus [21]): 15.6 mg/kg; ED50 (Rattus norvegicus [19]): 4.29 mg/kg; TD50 [20]: > 496 mg/kg; ED50 (Mus musculus [27]): > 46 mg/kg
NC(=O)N/N=C/c1ccc(Oc2ccc(Cl)c(Cl)c2)cc1	300	–	300	30	–	4	4	2	4	No activity	–
NC(=O)N/N=C/c1ccc(Oc2ccccc2F)cc1	100	300	–	300	170	4	4	–	4	–	ED50 (Mus musculus [30]): 20.7 mg/kg; ED50 (Mus musculus [31]): > 220 mg/kg; Activity (Rattus norvegicus [24]): 2; Activity (Rattus norvegicus [32]): 4
COc1ccc(Oc2ccc(/C=N/NC(N)=O)cc2)cc1	100	–	300	100	–	4	4	4	4	No activity	logP [33]: 1.29
